{"source": "ChEMBL document CHEMBL4834403", "about": "“Design and Synthesis of Novel Epigenetic Inhibitors Targeting Histone Deacetylases, DNA Methyltransferase 1, and Lysine Methyltransferase G9a with In Vivo Efficacy in Multiple Myeloma” (J Med Chem, 2021)", "key": {"[1]": {"biological_target": "T1, Protein deacetylase HDAC6 (Homo sapiens, UniProt Q9UBN7)", "T1 sequence (Q9UBN7 whole entry)": "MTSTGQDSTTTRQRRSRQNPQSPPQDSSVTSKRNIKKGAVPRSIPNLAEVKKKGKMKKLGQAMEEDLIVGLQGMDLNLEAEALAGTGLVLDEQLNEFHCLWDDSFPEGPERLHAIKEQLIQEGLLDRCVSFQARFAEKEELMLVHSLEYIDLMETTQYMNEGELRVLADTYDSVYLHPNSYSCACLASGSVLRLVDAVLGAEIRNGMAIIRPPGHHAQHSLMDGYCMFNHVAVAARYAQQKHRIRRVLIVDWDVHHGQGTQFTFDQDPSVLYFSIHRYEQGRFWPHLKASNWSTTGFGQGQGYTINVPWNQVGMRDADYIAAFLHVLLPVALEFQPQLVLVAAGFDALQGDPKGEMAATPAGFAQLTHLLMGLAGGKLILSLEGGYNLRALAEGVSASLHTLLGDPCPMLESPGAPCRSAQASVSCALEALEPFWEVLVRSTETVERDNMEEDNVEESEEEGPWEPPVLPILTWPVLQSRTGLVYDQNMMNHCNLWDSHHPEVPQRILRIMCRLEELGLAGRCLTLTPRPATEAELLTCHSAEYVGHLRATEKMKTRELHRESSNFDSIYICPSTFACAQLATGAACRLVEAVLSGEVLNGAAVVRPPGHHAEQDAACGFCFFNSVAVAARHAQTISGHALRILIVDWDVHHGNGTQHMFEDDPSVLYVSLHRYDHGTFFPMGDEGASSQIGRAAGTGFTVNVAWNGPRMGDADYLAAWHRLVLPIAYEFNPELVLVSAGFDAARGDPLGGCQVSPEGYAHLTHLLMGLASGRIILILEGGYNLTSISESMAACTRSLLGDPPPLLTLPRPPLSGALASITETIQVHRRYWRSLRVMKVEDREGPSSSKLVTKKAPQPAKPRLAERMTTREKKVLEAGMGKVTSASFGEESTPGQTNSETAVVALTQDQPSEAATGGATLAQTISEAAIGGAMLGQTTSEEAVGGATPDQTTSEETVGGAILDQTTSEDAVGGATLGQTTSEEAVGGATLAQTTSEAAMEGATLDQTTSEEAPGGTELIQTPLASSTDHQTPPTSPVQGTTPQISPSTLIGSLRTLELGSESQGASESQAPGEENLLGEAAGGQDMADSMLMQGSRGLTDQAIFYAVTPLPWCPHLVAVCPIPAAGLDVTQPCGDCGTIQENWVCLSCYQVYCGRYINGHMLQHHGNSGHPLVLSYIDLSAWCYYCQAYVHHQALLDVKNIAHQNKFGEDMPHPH", "assay": "Inhibition of full length human N-terminal GST-tagged HDAC6 using fluorogenic acetylated peptide as substrate incubated for 30 mins by fluorescence plate reader assay"}, "[2]": {"assay": "Toxicity in mouse assessed as mouse death at 10 mg/kg, ip after 10 mins", "assay_type": "organism-based", "settings": "in vivo", "method_in_brief": "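Observation made during a preliminary pharmacokinetic study with i.p. dosing, n = 5 mice per dose level, with blood extraction after administration.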"}, "CYP1A2": {"biological_target": "T2, CYP1A2 (Homo sapiens, UniProt P05177)", "T2 sequence (P05177 whole entry)": "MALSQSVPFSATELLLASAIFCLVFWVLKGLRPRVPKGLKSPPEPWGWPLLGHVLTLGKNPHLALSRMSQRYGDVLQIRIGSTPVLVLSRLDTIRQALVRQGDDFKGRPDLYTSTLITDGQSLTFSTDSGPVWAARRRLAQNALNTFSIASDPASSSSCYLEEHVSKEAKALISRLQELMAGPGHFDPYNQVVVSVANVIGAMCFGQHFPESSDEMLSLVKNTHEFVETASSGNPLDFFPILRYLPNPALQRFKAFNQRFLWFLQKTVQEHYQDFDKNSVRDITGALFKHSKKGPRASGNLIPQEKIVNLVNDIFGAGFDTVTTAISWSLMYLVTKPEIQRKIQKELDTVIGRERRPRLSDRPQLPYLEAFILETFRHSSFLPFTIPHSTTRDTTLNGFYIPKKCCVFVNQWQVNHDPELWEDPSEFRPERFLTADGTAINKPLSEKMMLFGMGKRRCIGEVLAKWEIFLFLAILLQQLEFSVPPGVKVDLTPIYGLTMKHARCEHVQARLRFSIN", "assay": "Inhibition of CYP1A2 in human liver microsomes at 10 uM incubated for 10 mins in presence of NADPH by LC-MS/MS analysis relative to control", "assay_type": "ADME"}, "CYP2C19": {"biological_target": "CYP2C19 (Homo sapiens, UniProt P33261)", "sequence (P33261 whole entry)": "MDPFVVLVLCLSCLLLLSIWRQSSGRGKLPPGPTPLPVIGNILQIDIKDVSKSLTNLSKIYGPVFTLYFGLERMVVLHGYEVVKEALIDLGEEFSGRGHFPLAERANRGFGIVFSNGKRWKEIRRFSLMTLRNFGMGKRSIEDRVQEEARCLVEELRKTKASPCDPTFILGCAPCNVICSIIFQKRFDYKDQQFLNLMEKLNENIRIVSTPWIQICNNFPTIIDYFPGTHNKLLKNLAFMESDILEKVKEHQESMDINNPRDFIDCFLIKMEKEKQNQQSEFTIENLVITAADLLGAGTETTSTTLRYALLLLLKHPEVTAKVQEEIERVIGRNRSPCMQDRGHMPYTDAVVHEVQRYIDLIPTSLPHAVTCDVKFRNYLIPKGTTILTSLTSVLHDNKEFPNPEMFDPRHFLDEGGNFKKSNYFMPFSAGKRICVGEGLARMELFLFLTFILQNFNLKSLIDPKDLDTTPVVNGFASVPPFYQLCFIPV", "assay": "Inhibition of CYP2C19 in human liver microsomes at 10 uM incubated for 10 mins in presence of NADPH by LC-MS/MS analysis relative to control", "assay_type": "ADME"}, "CYP2D6": {"biological_target": "CYP2D6 (Homo sapiens, UniProt P10635)", "sequence (P10635 whole entry)": "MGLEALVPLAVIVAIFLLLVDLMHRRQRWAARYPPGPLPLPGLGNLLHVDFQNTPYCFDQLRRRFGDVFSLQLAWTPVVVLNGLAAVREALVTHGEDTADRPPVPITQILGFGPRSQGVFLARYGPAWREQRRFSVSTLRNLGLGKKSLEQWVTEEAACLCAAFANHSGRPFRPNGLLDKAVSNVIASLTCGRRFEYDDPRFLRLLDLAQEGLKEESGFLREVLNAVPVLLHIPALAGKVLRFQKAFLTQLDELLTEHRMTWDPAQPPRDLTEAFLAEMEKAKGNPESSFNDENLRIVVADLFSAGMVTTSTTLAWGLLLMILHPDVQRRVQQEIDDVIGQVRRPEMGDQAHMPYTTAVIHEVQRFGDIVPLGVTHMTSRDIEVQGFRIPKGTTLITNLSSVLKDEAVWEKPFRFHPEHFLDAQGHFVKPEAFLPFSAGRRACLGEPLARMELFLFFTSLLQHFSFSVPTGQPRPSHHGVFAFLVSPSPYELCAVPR", "assay": "Inhibition of CYP2D6 in human liver microsomes at 10 uM incubated for 10 mins in presence of NADPH by LC-MS/MS analysis relative to control", "assay_type": "ADME"}, "[3]": {"assay": "Intrinsic clearance in human pooled hepatocytes", "assay_type": "ADME, cell-based, Hepatocyte", "settings": "read-out: CLH"}, "[4]": {"assay": "Stability of the compound in mouse pooled hepatocytes assessed as parent compound remaining incubated for 60 mins", "assay_type": "ADME, cell-based, Hepatocyte", "settings": "read-out: Stabilty"}, "MM1.S": {"test_system": "MM1.S", "assay": "Antitumor activity against human MM1.S cells xenografted in BALB/c RAG2-/- gammaC-/- mouse assessed as reduction in tumor volume at 10 mg/kg, ip administered for 5 consecutive days followed by 2 days rest and measured after 35 days (reference value: 3836 +/- 1696 mm3)", "assay_type": "functional", "settings": "time 35 day"}}}
{"smiles": "COc1cc2c(NCC3CCN(c4ncc(C(=O)NO)cn4)CC3)cc(-c3ccc(C)o3)nc2cc1OCCCN1CCCC1", "values": [{"measurement": "IC50", "setting": "[1]", "result": 152, "unit": "nM"}, {"measurement": "Activity", "setting": "[2]", "result": "Toxic"}]}
{"smiles": "COc1cc2nc(-c3ccc(C)o3)cc(NCC3CCN(c4ncc(C(=O)NO)cn4)CC3)c2cc1OC", "values": [{"measurement": "inhibition at 10 min, 10 µM", "setting": "CYP1A2", "result": 58.8, "unit": "%"}, {"measurement": "inhibition at 10 min, 10 µM", "setting": "CYP2C19", "result": 5.6, "unit": "%"}, {"measurement": "inhibition at 10 min, 10 µM", "setting": "CYP2D6", "result": 10.8, "unit": "%"}, {"measurement": "CLint scaled", "setting": "[3]", "result": 54.2, "unit": "mL/min/kg"}, {"measurement": "remaining at 1 h", "setting": "[4]", "result": 14.3, "unit": "%"}, {"measurement": "Activity", "setting": "MM1.S", "result": 1788, "unit": "mm3"}]}
